# Test results: PMC7398146 (The Journal of General Physiology, 2020)
# How the values were obtained:
# hKV7.2/3 = hKV7.2/3 (Homo sapiens, UniProt O43525+O43526); test: Two-electrode voltage clamp, hKV7.2/3 in Xenopus oocytes; assay type: cell-based; conditions: for effect on maximal conductance GMAX (in words) / shift of V50 (in words): 10 µM and 100 µM
# In short: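 hKV7.2 and hKV7.3 cRNA (2.5 ng each) were coinjected into Xenopus oocytes, held 2–4 d at 8°C or 16°C, and clamped with two electrodes at rt in HEPES saline, pH 7.4. Holding −80 mV; 2-s steps from −100 to +50 mV in 10-mV increments; tail −30 mV. Boltzmann G(V) fits per oocyte gave ΔV50 and GMAX change. A Hill fit across concentrations gave EC50. Current fold increase was taken per test voltage; mean ± SEM.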
# [1] = molecular target: hKV7.2_W236L/hKV7.3_W265L (Homo sapiens, UniProt O43525+O43526, A315T/W236L/W265L); test: Two-electrode voltage clamp, tryptophan mutant heteromer; assay type: cell-based; conditions: 3 µM
# In short: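 Human KV7 cRNA (2.5–50 ng per oocyte; mutants made by site-directed mutagenesis) was injected into Xenopus oocytes, which were kept 2–4 d at 8°C or 16°C. Two-electrode clamp was run at rt in 88 mM NaCl/1 mM KCl/15 mM HEPES saline, pH 7.4. Holding −80 mV; 2-s steps from −100 to +50 mV; tail −30 mV. Tail-current Boltzmann G(V) fits used a shared slope, giving per-oocyte ΔV50 and GMAX change; mean ± SEM.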
# hKV7.1 = hKV7.1 (Homo sapiens, UniProt P51787); conditions: ref Schenzer et al., 2005; cited from earlier work
# Sequence of hKV7.1 (P51787 whole entry): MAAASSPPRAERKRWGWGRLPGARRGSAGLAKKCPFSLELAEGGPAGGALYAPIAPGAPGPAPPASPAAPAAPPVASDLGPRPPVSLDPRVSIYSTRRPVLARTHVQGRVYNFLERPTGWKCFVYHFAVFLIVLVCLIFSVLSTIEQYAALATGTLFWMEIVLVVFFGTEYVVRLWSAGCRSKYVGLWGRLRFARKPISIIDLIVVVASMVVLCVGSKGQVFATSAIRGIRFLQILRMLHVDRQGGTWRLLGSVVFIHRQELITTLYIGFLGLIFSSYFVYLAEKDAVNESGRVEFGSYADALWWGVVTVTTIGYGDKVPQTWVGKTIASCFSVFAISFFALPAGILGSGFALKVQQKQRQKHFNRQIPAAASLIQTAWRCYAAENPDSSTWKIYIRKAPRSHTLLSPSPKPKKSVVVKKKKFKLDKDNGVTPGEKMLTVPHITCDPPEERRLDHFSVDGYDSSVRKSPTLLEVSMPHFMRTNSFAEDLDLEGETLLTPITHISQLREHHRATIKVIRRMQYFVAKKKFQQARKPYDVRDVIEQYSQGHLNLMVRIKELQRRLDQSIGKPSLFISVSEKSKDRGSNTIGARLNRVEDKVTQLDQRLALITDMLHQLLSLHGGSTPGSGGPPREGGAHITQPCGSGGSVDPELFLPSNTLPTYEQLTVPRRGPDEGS
# [2] = 10 µM, analogues compared with ARA-S
structure (smiles),measurement,setting,value
"CCCCC/C=C\C/C=C\C/C=C\C/C=C\CCCC(=O)OC(CO)CO [2-AG, 2-arachidonoylglycerol]",effect on maximal conductance GMAX (in words),hKV7.2/3,no effect
same,shift of V50 (in words),hKV7.2/3,no effect
"CCCCC/C=C\C/C=C\C/C=C\C/C=C\CCCC(=O)N[C@H](CO)C(=O)O (single isomer, unassigned) [D enantiomer of ARA-S, N-arachidonoyl-D-serine]",effect on GMAX (in words),hKV7.2/3; [2],comparable
same,effect on V50 (in words),hKV7.2/3; [2],comparable
CCOC(=O)Nc1ccc(NCc2ccc(F)cc2)cc1N [retigabine],current fold increase at −60 mV,hKV7.2/3; 1 µM alone,three- to fourfold
same,increase in GMAX,hKV7.2/3; 1 µM alone,did not affect
same,shift in V50 (ΔV50),hKV7.2/3; 1 µM alone,−8.1 ± 0.7 mV
same,ΔV50:MAX (maximal shift in V50),hKV7.2/3; from concentration-response curve,−35 mV
same,sensitivity (shift in V50),[1],insensitive
same,sensitivity of the channel,hKV7.1,insensitive
"CCCCC/C=C\C/C=C\C/C=C\C/C=C\CCCC(=O)NCCO [AEA, N-arachidonoylethanolamine]",effect on maximal conductance GMAX (in words),hKV7.2/3,no effect
same,shift of V50 (in words),hKV7.2/3,no effect
